Laboratory results reported in ChEMBL document CHEMBL4270516, “Screening serine/threonine and tyrosine kinase inhibitors for histidine kinase inhibition” (Bioorg Med Chem, 2018).
Calls of active or inactive are those of the source. No cut-off for these calls is given here.

Key:
[1] = tested on: Thermotoga maritima; experiment: Inhibition of ADP-BODIPY binding to Thermotoga maritima HK853 at 100 uM by fluorescence polarization assay
[2] = tested on: Thermotoga maritima; experiment: Induction of Thermotoga maritima HK853 aggregation up to 500 uM in presence of glutaraldehyde by PAGE analysis
[3] = Inhibition of ADP-BODIPY binding to Thermotoga maritima HK853 in presence of Triton X-100 by fluorescence polarization assay
[4] = tested on: Sensor histidine kinase VicK/WalK (Streptococcus pneumoniae); experiment: Induction of Streptococcus pneumoniae VicK aggregation up to 500 uM in presence of glutaraldehyde by PAGE analysis
[5] = Inhibition of ADP-BODIPY binding to Thermotoga maritima HK853 by fluorescence polarization assay
[6] = Inhibition of Thermotoga maritima HK853 autophosphorylation using compound at non-aggregating concentration after 30 mins in presence of [gamma-33P]-ATP by phosphorescence-based assay
Outline: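 Coupled competition-aggregation assay with HK853 (T. maritima) and VicK (S. pneumoniae); enzymatic autophosphorylation followed with [γ-33P]ATP.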

[7] = Inhibition of ADP-BODIPY binding to Thermotoga maritima HK853 after day 1 by fluorescence polarization assay
[8] = tested on: Staphylococcus aureus; experiment: Bactericidal activity against methicillin-sensitive Staphylococcus aureus MSSA 447 at 400 uM after 18 hrs by resazurin-dye based fluorescence assay; format: functional, organism-based
Outline: (§1)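 Viability of methicillin-sensitive S. aureus and P. aeruginosa after treatment, judged by optical density and resazurin indicator dye relative to a DMSO control.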

[9] = tested on: Pseudomonas aeruginosa; experiment: Bactericidal activity against methicillin-sensitive Pseudomonas aeruginosa PAO1 at 400 uM after 18 hrs by resazurin-dye based fluorescence assay; format: functional, organism-based; outline: as §1
[10] = tested on: Staphylococcus aureus; experiment: Antibiofilm activity against methicillin-sensitive Staphylococcus aureus MSSA 447 at 112.5 to 500 uM after 18 hrs by crystal violet staining-based assay; format: functional, organism-based
Outline: (§2)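 Biofilm formation by S. aureus and P. aeruginosa quantified by crystal violet staining, compared against DMSO-treated bacteria.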

[11] = Inhibition of ADP-BODIPY binding to Thermotoga maritima HK853 after day 2 by fluorescence polarization assay
[12] = tested on: Pseudomonas aeruginosa; experiment: Antibiofilm activity against methicillin-sensitive Pseudomonas aeruginosa PAO1 at 112.5 to 500 uM after 18 hrs by crystal violet staining-based assay; format: functional, organism-based; outline: as §2

| SMILES | inhibition [1] [%] | Activity [2] | IC50 [3] [µM] | Activity [4] | IC50 [5] [µM] | IC50 [6] [µM] | also measured |
| --- | --- | --- | --- | --- | --- | --- | --- |
| Cn1cc(C2=C(c3cccc(NCC(O)CO)c3)C(=O)NC2=O)c2cc(Cl)ccc21 (stereo unspecified) | 79.2 | Active | 24.4 | Active | 21.9 | – | – |
| CNc1ncc2cc(Oc3ccc(F)cc3F)c(=O)n(C)c2n1 | 74.7 | Active | 15.2 | Active | 19.1 | 106 | – |
| Nc1ncnc2c1ncn2[C@@H]1O[C@H](COP(=O)(O)OP(=O)(O)O)[C@@H](O)[C@H]1O [ADENOSINE DIPHOSPHATE] | – | – | – | – | – | 13.7 | – |
| COc1cc[nH]c1/C=C1\C(=O)Nc2ccc([N+](=O)[O-])c(C3CC[C@@H](O)C3)c21 (stereo partly specified) | 66.3 | Active | 13 | Active | 12 | – | – |
| O=[N+]([O-])c1ccc2c(c1)C(c1ccccc1Cl)=Nc1c[nH]nc1N2 | 98.1 | Active | 160 | Active | 26.2 | – | – |
| CONC1=NC(=O)/C(=C/c2ccc3ncccc3c2)S1 | 90.1 | – | 27.1 | – | 21.6 | 124 | – |
| Cc1cc(C)c2c(n1)sc1c(N)ncnc12 | 73.7 | – | 42.2 | – | 38.3 | 99 | – |
| Nc1ncnc2c1ncn2[C@@H]1O[C@H](COP(=O)(O)OP(=O)(O)NP(=O)(O)O)[C@@H](O)[C@H]1O | – | – | – | – | – | 48.2 | – |
| O=C1C(c2c[nH]c3ccccc23)=C(c2c[nH]c3ccccc23)C(=O)N1O | 81.2 | Active | > 300 | Active | 96 | – | – |

Now from value to compound, other results behind:

| inhibition [1] [%] | Activity [2] | IC50 [3] [µM] | Activity [4] | IC50 [5] [µM] | IC50 [6] [µM] | SMILES | also measured |
| --- | --- | --- | --- | --- | --- | --- | --- |
| 4.8 | – | – | – | – | – | Fc1ccc(-c2c(-c3ccncc3)n(CCN3CCOCC3)c3cccnc23)cc1 | – |
| 15 | – | – | – | – | – | Cn1c(-c2ccncc2)c(-c2ccc(F)cc2)c2ncccc21 | – |
| 65.5 | Active | 12 | Active | 12 | 282 | O=C1N=C(N[C@H](CO)c2ccccc2)S/C1=C\c1ccc2ncccc2c1 | – |
| 79.9 | – | 22.5 | – | 23.7 | 101 | Fc1ccc(-c2c(-c3ccncc3)[nH]c3nccnc23)cc1 | IC50 [7]: 2.7 µM; Activity [8]: inactive; Activity [9]: inactive; Activity [10]: inactive; IC50 [11]: 6.26 µM; Activity [12]: inactive |
| 6.5 | – | – | – | – | – | Fc1ccc(-c2c(-c3ccncc3)[nH]c3cccnc23)cc1 | – |
| 5.8 | – | – | – | – | – | OCCn1c(-c2ccncc2)c(-c2ccc(F)cc2)c2ncccc21 | – |
